Source: paper PMC2964879 (Biochemistry, 2010)
Values after ≈ are worked out from the molar mass of the structure shown.

Tests used:
BasE [1] = biological target: T1, BasE (Acinetobacter baumannii, UniProt A0A0D5YGP3); conditions: for specificity constant, fold lower than DHB / kcat, fold decrease relative to DHB: relative to DHB; for KM, fold change relative to DHB: relative to DHB (increase in KM)
holo-BasF = test: ESI-TOF mass spectrometry of aryl acid loading onto holo-BasF by BasE; assay type: biochemical, A. baumannii AB900; conditions: 50 μM holo-BasF, 200 nM BasE, 250 μM aryl acid, 16 hours
In short: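 His-tagged BasF from A. baumannii AB900, expressed in E. coli, made holo in vitro with Sfp and CoA, then anion-exchange purified. Apo- and holo-BasF in the same buffer were reference samples. Samples were diluted in 50:50 water:acetonitrile with 0.1% formic acid and injected directly for ESI-TOF MS.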

EntE = conditions: cited from earlier work
A. baumannii = test: Antibacterial activity; assay type: cell-based
BasE [2] = biological target: T1, BasE; test: Fluorescence polarization displacement assay, BasE-AB900; assay type: binding, A. baumannii AB900; conditions: read-out: KD (FP) of the fluorescent probe
BasE [3] = biological target: T1, BasE; test: Fluorescence polarization displacement assay, BasE-ATCC; assay type: binding, A. baumannii ATCC17978; conditions: read-out: KD (FP) of the fluorescent probe
[4] = test system: coupling enzymes inorganic pyrophosphatase and purine nucleoside phosphorylase; test: Counter-test on the coupling enzymes of the continuous assay; assay type: biochemical; conditions: 200 μM; data not shown
BasE [5] = biological target: T1, BasE; test: Kinetic inhibition experiments with the continuous coupled assay; assay type: biochemical, A. baumannii ATCC17978
BasE [6] = conditions: read-out: dissociation constant Kia; nonvaried substrate in eq 2; cited from earlier work
BasE [7] = conditions: ATP-PPi exchange, saturating ATP; cited from earlier work
MbtA = conditions: cited from earlier work

With `O=C(O)c1cccc(O)c1` [Compound 3-HBA, 3-hydroxy benzoic acid] the “specificity constant, fold lower than DHB” value (BasE [1]) was 60 fold and the loading (holo-BasF) was “partial”.
For `Nc1ncnc2c1ncn2[C@@H]1O[C@H](COS(=O)(=O)NC(=O)c2cccc(O)c2O)[C@@H](O)[C@H]1O` [Compound 5, 5′-O-[N-(2,3-dihydroxybenzoyl)sulfamoyl]adenosine], the “inhibition of EntE (inhibition and dissociation constants, in words)” value (EntE) is listed as “slow tight-binding picomolar inhibitors” and the “antibacterial activity against A. baumannii” value (A. baumannii; unpublished results, D. Wilson and C. Aldrich) is listed as “do not possess any antibacterial activity”.
`Nc1ncnc2c1ncn2[C@@H]1O[C@H](COP(=O)(O)OP(=O)(O)OP(=O)(O)O)[C@@H](O)[C@H]1O` [ATP] gave a kcat (BasE [1]; substrate of BasE, coupled assay, 25 °C, pH 8.0) of 2.8 ± 0.2 s⁻¹ and a Km (BasE [1]; substrate of BasE, coupled assay, 25 °C, pH 8.0, nonvaried substrates saturating) of 300 ± 71 µM.
`Nc1ncnc2c1ncn2[C@@H]1O[C@H](COS(=O)(=O)NC(=O)c2ccccc2O)[C@@H](O)[C@H]1OCCOCCOCCNC(=O)c1ccc2c(c1)C(=O)OC21c2ccc(O)cc2Oc2cc(O)ccc21` [Compound 9, 2′-O-{2-[2-(2-{[(fluorescein-5-yl)carbonyl]amino}ethoxy)ethoxy]ethoxy}-5′-O-[N-(2-hydroxybenzoyl)sulfamoyl]adenosine] gave a Kd (BasE [2]) of 144 ± 9 nM and a Kd (BasE [3]) of 84 ± 6 nM.
For `CCCCCCCCCCCCc1cn(-c2nc(N)c3ncn([C@@H]4O[C@H](COS(=O)(=O)NC(=O)c5ccccc5O)[C@@H](O)[C@H]4O)c3n2)nn1` [Compound 7, 2-(4-n-dodecyl-1,2,3-triazol-1-yl)-5′-O-[N-(2-hydroxybenzoyl)sulfamoyl]adenosine], the MIC (A. baumannii; Acinetobacter baumannii) was roughly 15 µM (≈ 10.5 µg/mL) and the antibacterial activity (A. baumannii; iron replete conditions) was “inactive”.
In the case of `O=C(O)c1ccccc1` [BA, benzoic acid], the “kcat, fold decrease relative to DHB” value (BasE [1]) is reported as roughly 10 fold, the “specificity constant, fold lower than DHB” value (BasE [1]) is reported as “three orders of magnitude” and the “KM, fold change relative to DHB” value (BasE [1]) is reported as roughly 100 fold. The loading (holo-BasF) was “partial”.
With `O=C(O)c1cc(-c2ccccc2)nc2c1cnn2Cc1ccncc1` [Compound 8, 6-phenyl-1-(pyridin-4-ylmethyl)-1H-pyrazolo[3,4-b]pyridine-4-carboxylic acid] the “inhibition of the coupling enzymes” value [4] was “did not inhibit”, the “modality of inhibition with respect to DHB and ATP” value (BasE [5]) was “competitive inhibition with respect to both substrates” and the slow binding inhibition (BasE [5]; 10 min pre-incubation at 25 °C, data not shown) was “did not exhibit slow binding inhibition”.
For `O=C(O)c1ccccc1O` [SAL, 2-hydroxybenzoic acid], the “kcat, fold decrease relative to DHB” value (BasE [1]) was roughly 3 fold, the “specificity constant, fold lower than DHB” value (BasE [1]) was “approximately 6 fold” and the “KM, fold change relative to DHB” value (BasE [1]) was “approximately 2 fold”. For the same compound, the loading (holo-BasF) was “partial”.
For `O=C(O)c1cccc(O)c1O` [DHB, 2,3-dihydroxybenzoic acid], the Kd (BasE [6]) is given as 2630 nM, the Km (BasE [7]) is given as 1500 nM and the kcat (BasE [7]) is given as 3.5 s⁻¹. The loading (holo-BasF) was “full”.
In the case of `Nc1nc(-c2ccccc2)nc2c1ncn2[C@@H]1O[C@H](COS(=O)(=O)NC(=O)c2ccccc2O)[C@@H](O)[C@H]1O` [5′-O-[N-(2-hydroxybenzoyl)sulfamoyl]-2-phenyladenosine], the binding constant (MbtA) is given as “subnanomolar”.
